Reference: ChEMBL document CHEMBL3588823, “Design, synthesis and biological evaluation of novel 5-oxo-2-thioxoimidazolidine derivatives as potent androgen receptor antagonists” (Eur J Med Chem, 2015)

Experiments:
[1] = molecular target: T1, Androgen receptor (Homo sapiens, UniProt P10275); test: Partial agonist activity at androgen receptor (unknown origin)
T1 sequence (P10275 whole entry): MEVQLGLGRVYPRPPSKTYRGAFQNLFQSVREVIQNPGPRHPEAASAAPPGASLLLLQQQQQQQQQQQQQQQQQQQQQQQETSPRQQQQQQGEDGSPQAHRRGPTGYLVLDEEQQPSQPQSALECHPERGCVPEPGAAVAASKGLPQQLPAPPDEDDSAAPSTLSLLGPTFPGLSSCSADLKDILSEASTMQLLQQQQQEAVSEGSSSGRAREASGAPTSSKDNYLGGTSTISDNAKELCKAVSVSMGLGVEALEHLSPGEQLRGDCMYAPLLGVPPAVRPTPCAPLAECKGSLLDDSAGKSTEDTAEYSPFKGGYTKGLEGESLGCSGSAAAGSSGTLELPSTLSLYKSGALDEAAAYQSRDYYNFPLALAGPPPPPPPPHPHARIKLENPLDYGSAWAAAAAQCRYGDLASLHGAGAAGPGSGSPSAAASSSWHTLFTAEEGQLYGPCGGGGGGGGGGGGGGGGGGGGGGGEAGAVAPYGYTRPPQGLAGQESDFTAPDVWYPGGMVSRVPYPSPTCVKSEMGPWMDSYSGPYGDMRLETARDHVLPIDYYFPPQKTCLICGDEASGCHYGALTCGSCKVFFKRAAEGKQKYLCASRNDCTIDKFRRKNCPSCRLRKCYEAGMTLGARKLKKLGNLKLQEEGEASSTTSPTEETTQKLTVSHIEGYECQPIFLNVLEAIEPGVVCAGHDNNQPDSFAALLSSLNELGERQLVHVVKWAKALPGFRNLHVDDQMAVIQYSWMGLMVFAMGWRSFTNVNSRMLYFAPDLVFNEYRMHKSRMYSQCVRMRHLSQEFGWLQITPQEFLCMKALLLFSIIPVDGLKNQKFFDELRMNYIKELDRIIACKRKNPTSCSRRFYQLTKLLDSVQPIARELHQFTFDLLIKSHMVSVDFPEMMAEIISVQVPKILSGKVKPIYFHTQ
How it was run: (§1)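 LNCaP cells seeded at 10,000 per well in RPMI 1640 with 10% charcoal-stripped serum and 1% AAS, then held 3 days at 37 °C. Medium was then replaced with serial compound dilutions, either without DHT (agonism mode) or with DHT (antagonism mode).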

[2] = test system: LNCaP; test: Antiproliferative activity against human LNCAP cells after 3 days; type: functional, cell-based; how it was run: as §1
[3] = AUC (0 to time) in rat at 5 mg/kg, po; type: ADME, organism-based; settings: in vivo
How it was run: (§2)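 Rats (n = 3) received a single 5 mg/kg oral dose in 0.5% HPMC. EDTA blood samples were taken at 15 and 30 min and at 1, 2, 4, 8 and 24 h. Plasma was obtained by centrifugation, mixed with acetonitrile:H2O (1:1 v/v) and precipitated with acetonitrile.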

[4] = test system: Rattus norvegicus; test: (§3) Half life in rat at 5 mg/kg, po; type: ADME, organism-based; settings: in vivo
How it was run: (§4)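 Rats (n = 3) were given a single 5 mg/kg oral dose in 0.5% HPMC. Blood was taken into EDTA tubes at 15 and 30 min and 1, 2, 4, 8 and 24 h. Plasma was obtained by centrifugation and proteins were precipitated with acetonitrile. Bioavailability was calculated against a 1 mg/kg iv dose.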

[5] = Oral bioavailability in rat at 5 mg/kg; type: ADME, organism-based; settings: in vivo; how it was run: as §4
[6] = molecular target: T1, Androgen receptor; test: Antagonist activity at androgen receptor (unknown origin)
[7] = MRT (last) in rat at 5 mg/kg, po; type: ADME, organism-based; settings: in vivo; how it was run: as §4
[8] = test system: Rattus norvegicus; test: (§5) AUC (0 to infinity) in rat at 5 mg/kg, po; type: ADME, organism-based; parameters: dose 5 mg/kg, route oral, time infinity; settings: in vivo; how it was run: as §2
[9] = AUC (0 to infinity) in rat at 1 mg/kg, iv; type: ADME, organism-based; parameters: dose 1 mg/kg, route intravenous, time infinity; settings: in vivo
How it was run: (§6)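 Rats (n = 3) given a single 1 mg/kg iv dose in 20% HP-b-CD. Blood was drawn into EDTA tubes at 5, 15 and 30 min and at 1, 2, 4, 8 and 24 h. Plasma was separated by centrifugation, mixed with acetonitrile:H2O (1:1 v/v) and protein-precipitated with acetonitrile.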

[10] = (§7) Clearance in rat at 1 mg/kg, iv; type: ADME, organism-based; settings: in vivo
How it was run: (§8)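 Rats (n = 3) were given a single 1 mg/kg iv dose in 20% hydroxypropyl-β-cyclodextrin. Blood was taken into EDTA tubes at 5, 15 and 30 min and 1, 2, 4, 8 and 24 h. Plasma was obtained by centrifugation and proteins were precipitated with acetonitrile before analysis.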

[11] = AUC (0 to time) in rat at 1 mg/kg, iv; type: ADME, organism-based; settings: in vivo; how it was run: as §6
[12] = Volume of distribution in rat at 1 mg/kg, iv; type: ADME, organism-based; settings: in vivo; how it was run: as §8
[13] = MRT (INF) in rat at 5 mg/kg, po; type: ADME, organism-based; settings: in vivo; how it was run: as §4
[14] = MRT (last) in rat at 1 mg/kg, iv; type: ADME, organism-based; settings: in vivo; how it was run: as §8
[15] = Tmax in rat at 1 mg/kg, iv; type: ADME, organism-based; settings: in vivo; how it was run: as §8
[16] = test system: Rattus norvegicus; test: MRT (INF) in rat at 1 mg/kg, iv; type: ADME, organism-based; settings: in vivo; how it was run: as §8
[17] = test system: Rattus norvegicus; test: (§9) Cmax in rat at 5 mg/kg, po; type: ADME, organism-based; parameters: dose 5 mg/kg, route oral; settings: in vivo; how it was run: as §4
[18] = test system: Rattus norvegicus; test: (§10) Cmax in rat at 1 mg/kg, iv; type: ADME, organism-based; parameters: dose 1 mg/kg, route intravenous; settings: in vivo; how it was run: as §8
[19] = test system: Rattus norvegicus; test: (§11) Tmax in rat at 5 mg/kg, po; type: ADME, organism-based; settings: in vivo; how it was run: as §4
[20] = test system: Rattus norvegicus; test: (§12) Half life in rat at 1 mg/kg, iv; type: ADME, organism-based; settings: in vivo; how it was run: as §8
[21] = as §3; type: ADME, organism-based; settings: in vivo; how it was run: as §4
[22] = Clearance in rat at 5 mg/kg, po; type: ADME, organism-based; settings: in vivo; how it was run: as §4
[23] = test system: Rattus norvegicus; test: Volume of distribution at steady state in rat at 1 mg/kg, iv; type: ADME, organism-based; settings: in vivo; how it was run: as §8
[24] = as §5; type: ADME, organism-based; parameters: dose 5 mg/kg, route oral, time infinity; settings: in vivo; how it was run: as §2
[25] = test system: Rattus norvegicus; test: as §7; type: ADME, organism-based; settings: in vivo; how it was run: as §8
[26] = as §9; type: ADME, organism-based; parameters: dose 5 mg/kg, route oral; settings: in vivo; how it was run: as §4
[27] = test system: Rattus norvegicus; test: Volume of distribution at steady state in rat at 5 mg/kg, po; type: ADME, organism-based; settings: in vivo; how it was run: as §4
[28] = as §10; type: ADME, organism-based; parameters: dose 1 mg/kg, route intravenous; settings: in vivo; how it was run: as §8
[29] = as §11; type: ADME, organism-based; settings: in vivo; how it was run: as §4
[30] = as §12; type: ADME, organism-based; settings: in vivo; how it was run: as §8
[31] = test system: Rattus norvegicus; test: Volume of distribution in rat at 5 mg/kg, po; type: ADME, organism-based; settings: in vivo; how it was run: as §4
[32] = Homo sapiens, LNCaP, 72 h, read-out: IC50

## CNC(=O)c1ccc(N2C(=S)N(c3ccc(C#N)c(C(F)(F)F)c3)C(=O)[C@@H]2C)cc1F
[1]
  Ki: 95.3 nM
[2]; [32]
  IC50: 398 nM

## CNC(=O)c1ccc(N2C(=S)N(c3ccc(C#N)c(C(F)(F)F)c3)C(=O)[C@]23CCOC3)cc1F
[3]
  AUC: 13000 ng·h/mL
[4]
  t1/2: 5.2 h
[5]
  bioavailability: 100%
[6]
  Ki: 18.4 nM
[7]
  MRT last: 6.9 h
[8]
  AUC: 13105 ng·h/mL
[9]
  AUC(0-inf): 2620 ng·h/mL
[10]
  clearance: 6.67 mL/min/kg
[11]
  AUC: 2570 ng·h/mL
[12]
  Vd: 2.3 L/kg
[13]
  MRT inf: 7.2 h
[14]
  MRT last: 4.8 h
[15]
  Tmax: 4.98 min
[16]
  MRT: 5.3 h
[17]
  Cmax: 1062 ng/mL
[18]
  Cmax: 531 ng/mL
[19]
  Tmax: 2 h
[20]
  t1/2: 4.1 h
[2]; [32]
  IC50: 79.2 nM

## CNC(=O)c1ccc(NC(=S)Nc2ccc(C#N)c(C(F)(F)F)c2)cc1F
[2]; [32]
  IC50: > 10000 nM

## CNC(=O)c1ccc(N2C(=S)N(c3ccc(C#N)c(C(F)(F)F)c3)C(=O)[C@@]2(C)COC)cc1F
[6]
  Ki: 40.6 nM
[2]; [32]
  IC50: 185 nM

## CNC(=O)c1ccc(N2C(=S)N(c3ccc(C#N)c(C(F)(F)F)c3)C(=O)C2(C)C)cc1F [ENZALUTAMIDE]
[2]; [32]
  IC50: 127 nM

## CNC(=O)c1ccc(N2C(=S)N(c3ccc(C#N)c(C(F)(F)F)c3)C(=O)C2(C)CO)cc1F (stereo not given)
[1]
  Ki: 43.3 nM
[2]; [32]
  IC50: 212 nM

## COC(=O)c1ccc(N2C(=S)N(c3ccc(C#N)c(C(F)(F)F)c3)C(=O)[C@]23CCOC3)cc1F
[3]
  AUC: 570 ng·h/mL
[21]
  half-life: 4.3 h
[5]
  bioavailability: 19%
[6]
  Ki: 11.9 nM
[7]
  MRT last: 4.6 h
[22]
  CL/F: 147 mL/min/kg
[23]
  Vdss: 1.6 L/kg
[24]
  AUC(0-inf): 576 ng·h/mL
[9]
  AUC(0-inf): 712 ng·h/mL
[25]
  CL: 28.3 mL/min/kg
[11]
  AUC: 599 ng·h/mL
[12]
  Vd: 46 L/kg
[13]
  MRT inf: 5 h
[14]
  MRT last: 4.3 h
[15]
  Tmax: 4.98 min
[16]
  MRT: 12.8 h
[26]
  Cmax: 104 ng/mL
[27]
  Vdss: 2 L/kg
[28]
  Cmax: 518 ng/mL
[29]
  Tmax: 1.67 h
[30]
  half-life: 17.1 h
[2]; [32]
  IC50: 59 nM
[31]
  Vd: 53 L/kg

## CNC(=O)c1ccc(N2C(=S)N(c3ccc(C#N)c(C(F)(F)F)c3)C(=O)C2(COC)COC)cc1F
[6]
  Ki: 585 nM
[2]; [32]
  IC50: 3370 nM

## CC(O)(CS(=O)(=O)c1ccc(F)cc1)C(=O)Nc1ccc(C#N)c(C(F)(F)F)c1 (stereo not given) [BICALUTAMIDE]
[2]; [32]
  IC50: 733 nM

## CNC(=O)c1ccc(N2C(=S)N(c3ccc(C#N)c(C(F)(F)F)c3)C(=O)C2(C)COCc2ccccc2)cc1F (racemic)
[6]
  Ki: 514 nM
[2]; [32]
  IC50: 2300 nM

## CNC(=O)c1ccc(N2CCC(=O)N(c3ccc(C#N)c(C(F)(F)F)c3)C2=S)cc1F
[6]
  Ki: 576 nM
[2]; [32]
  IC50: 3010 nM

## CNC(=O)c1ccc(N2C(=S)N(c3ccc(C#N)c(C(F)(F)F)c3)C(=O)C2(C)CC(=O)O)cc1F (racemic)
[6]
  Ki: Not Active
[2]; lncap
  IC50: Not Active

## CNC(=O)c1ccc(N2CC(=O)N(c3ccc(C#N)c(C(F)(F)F)c3)C2=S)cc1F
[2]; [32]
  IC50: > 10000 nM
